Results as given in PubChem BioAssay AID588627 (Johns Hopkins Ion Channel Center, 2011).
The whole screen tested about 310,000 compounds, of which about 1,400 (0.45%) were called active.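 How the source made its calls: active means calcium response B-score plate-corrected fluorescence ratio at least 3 library SD, with starting fluorescence B-score inside 5 SD; inactive means the rest.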 Many of the other results were omitted from the sample, so actives are more common in it than they were.

molecular target: Mas-related G-protein coupled receptor member X1 (Homo sapiens) (UniProt Q96LB2); experiment: MrgX1 activation via calcium signaling – HEK293 cells, Fluo-4 calcium flux, primary screen (AID 588627); conditions: Fluo-4 calcium fluorescence, agonist mode, at 10 µM; stronger effect = higher value;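 on B-score: B-score of the peak-minus-trough calcium fluorescence change over baseline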
Method in brief: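 times = overnight plating, then 30 min 37 °C plus 30 min room-temperature dye loading | assay system = stable human MrgX1 HEK293 cell line | input = fifteen thousand cells per well | signal = kinetic calcium dye fluorescence, Fluo-4 NW | dosing = compound delivered in addition one of three | read-out = B-scored fluorescence response ratio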

Chain of Mas-related G-protein coupled receptor member X1 (Homo sapiens) (Q96LB2 whole entry, looked up): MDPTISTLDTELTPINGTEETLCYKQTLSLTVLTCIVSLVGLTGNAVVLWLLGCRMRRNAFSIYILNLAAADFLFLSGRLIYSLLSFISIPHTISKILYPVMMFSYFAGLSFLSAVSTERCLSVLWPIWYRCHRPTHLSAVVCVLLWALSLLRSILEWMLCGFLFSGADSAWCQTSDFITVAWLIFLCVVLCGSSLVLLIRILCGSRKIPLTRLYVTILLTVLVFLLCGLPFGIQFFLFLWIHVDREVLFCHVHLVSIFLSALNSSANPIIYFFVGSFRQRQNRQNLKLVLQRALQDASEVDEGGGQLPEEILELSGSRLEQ

B-score, inactive:
COC(=O)N/N=C/c1cn(CCCOc2ccc(C)cc2)c2ccccc12, CCOC(=O)/C=c1\s/c(=C\c2ccc(C#N)cc2)c(=O)n1CC(=O)Nc1cccc(C)c1C, CCCCc1nc(SCC(=O)Nc2nnc(C(C)C)s2)n[nH]1, COc1ccc(N(CC(=O)N2CCCCCC2)S(=O)(=O)c2ccccc2)cc1, COC(=O)c1ccccc1Oc1c(F)c(F)nc(N2CCOCC2)c1F, Cc1ccc(C(=O)C[n+]2cc(-c3ccccc3)n3c2CCCCC3)cc1, CCOCCCNC(=S)Nc1ccc2nc(N3CCN(CC)CC3)cc(C)c2c1, CCCC1OC23CCCCC2C(C#N)(C#N)C1(C#N)C(=N)O3 (stereo not drawn), CC(=O)c1ccc(N=C2SCCCN2C(=O)C2CCCCC2)cc1, Nc1ccccc1SCc1cc([N+](=O)[O-])cc2c1OCOC2, COC(=O)c1cc(S(=O)(=O)N2CCC(C(N)=O)CC2)oc1C, O=C(Cc1ccc(Cl)c(Cl)c1)Nc1ccc(SC(F)F)cc1, COc1ccc(-c2nc(CN3CCN(c4ncccn4)CC3)c(C)o2)cc1C, O=C(CN1CCC(O)(c2ccccc2)CC1)Nc1ccc2c(c1)OCCO2, CN1CCN(/N=C/c2ccc(C#N)cc2)CC1, CCOc1cccc(OCCCOc2cccc3cccnc23)c1, Cc1ccccc1NC(=O)Cn1cc(C(=O)C2CC2)c2ccccc21, Cc1cc(C)cc(OCC(=O)NC(C)c2ccccc2)c1 (stereo not drawn), Cc1ccc(N=C2SCCCN2C(=O)c2cccc(N3C(=O)CCC3=O)c2)cc1Cl, C/C(=N\Nc1cccc(C(=O)O)c1)c1ccc2c(c1)Nc1ccccc1S2, CCCCn1c(N)c(N(CCOC)C(=O)c2cccc(S(=O)(=O)N3CCCCC3)c2)c(=O)[nH]c1=O, COc1ccccc1/C=C/CN1CCC(CO)(Cc2ccccc2)CC1, CCCC[C@@H]1CN=C(N)N1CCCC, COC(=O)c1cn(CC(=O)NCc2cccs2)c2ccccc12, O=C(CSC1=NS(=O)(=O)c2cc(F)ccc2N1)Nc1ccccc1F, CCN(CC)S(=O)(=O)c1ccc(N2CC(C(=O)NCc3cccnc3)CC2=O)cc1 (stereo not drawn), O=C1/C(=C/c2ccc(F)cc2)SC(=S)N1CCCC(=O)N1CCCCC1CCO (stereo not drawn), CC(C)(C)NC(=O)CN(C(=O)c1csnn1)c1ccccc1-c1ccccc1, Cc1cc2nc(C(F)(F)F)cc(-c3cccs3)n2n1, CCNS(=O)(=O)c1ccc(CCC(=O)N2CCN(c3ccc(OC)cc3)CC2)cc1, Cn1c(Cn2nnc3ccccc32)nnc1SCC(=O)c1ccccc1F, CCCc1ccc(OCC(=O)NNC(=S)NC(=O)c2ccco2)cc1, O=C(COC(=O)c1ccc(O)cc1)Nc1nccs1, CC1CN(C(=O)COC(=O)c2cccc(NS(=O)(=O)c3ccccc3)c2)CC(C)O1 (stereo not drawn), C/C(=N\NC(=O)c1ccc2ccccc2c1)c1cccnc1, CCOC(=O)c1[nH]c2ccccc2c1N=C(C)N(CC)CC, O=C(/C=C/c1ccc(Cl)c([N+](=O)[O-])c1)c1cccnc1, Cc1ncoc1C(=O)N1CCCC(C(=O)c2ccc3c4c(cccc24)CC3)C1 (stereo not drawn), Cc1cccc(-c2nc(Nc3ccc(O)cc3)c3ccccc3n2)c1, CCS(=O)(=O)c1cc([N+](=O)[O-])c(Sc2ccccc2N)s1, CN(CC(=O)Nc1cccc(F)c1)C(=O)C1CSC2(C)CCC(=O)N12 (stereo not drawn), Cc1cc(=O)oc2c3c(cc(OCC(=O)N[C@H](C(=O)O)c4ccccc4)c12)OC(C)(C)CC3, O=C1/C(=C\c2ccsc2)NC(=S)N1c1ccccc1, CCC(C)c1ccccc1N1CC(C(=O)N2CCN(S(=O)(=O)c3ccc(F)cc3)CC2)CC1=O (stereo not drawn), COc1cc2c3c(c1)/C(=C1/SC(=S)NC1=O)C(=O)N3C(C)(C)C=C2C, COc1ccc2c(c1)SC(C)CC2=O (stereo not drawn), CCN(CC(=O)Nc1ccc2c(c1)OCCO2)Cc1cc(=O)oc2cc(C)c(C)cc12, CC(=O)NCC(O)c1ccc([N+](=O)[O-])cc1 (stereo not drawn), COc1cccc(CNC(=O)c2nnn(CC(=O)Nc3cc(C)ccc3C)c2N)c1, O=C(CN1C(=O)C2C3C=CC(C3)C2C1=O)NCC1COc2ccccc2O1 (stereo not drawn), Cc1ccc(-n2cc(CN(C)Cc3nccn3C)c(-c3cccc(C)c3)n2)cc1, O=C(/C=C/c1cccc([N+](=O)[O-])c1)N1CCN(Cc2ccccc2)CC1, CN(CC(O)COc1ccc(S(=O)(=O)N2CCOCC2)cc1Cl)C1CCCCC1 (stereo not drawn), COc1cc(NC(=O)C2=C(C)OCCS2)c(Cl)cc1C(=O)NCCN1CCN(C)CC1, CC(=O)Nc1ccc(NC(=O)CN2C(=O)COc3ccc(S(=O)(=O)N4CCCCC4)cc32)cc1, CCCCN1C(=O)/C(=C2/C=CC=CN2C)SC1=S, Cn1c(N)cc(-c2ccc(F)cc2)c(C#N)c1=O, CC(C)CN(Cc1c(O)ccc2c(=O)c(-c3ccccc3)coc12)CC(C)C, C#CCOCCOCCOCCNc1nc(N2CCN(C(=O)CCCCCCCCCCNC(=O)[C@H]([C@@H](C)CC)n3cc(CCCCN=C(N)N)nn3)CC2)nc(N2CCN(C(=O)CCCCCCCCCCNC(=O)[C@H](CO)n3cc(CCCSC)nn3)CC2)n1, CCNc1nc(NC(C)C)nc(OCCOC(=O)c2ccccc2)n1, CCOc1c(Nc2cccc(Cl)c2)c(=O)c1=O, O=[N+]([O-])c1ccc(F)cc1Oc1nc(-c2cccnc2)nc2ccccc12, O=C(CC1SCCNC1=O)Nc1ccc(Cl)c(Cl)c1 (stereo not drawn), COc1ccc(OCc2cn3c(C)cc(C)nc3n2)cc1, CCOc1ccc(Br)cc1CSC(=N)N, CN(C)c1ccnc2sc(C(=O)c3ccccc3)c(N)c12, COc1ccc2c(c1)O/C(=C\c1ccccc1O)C2=O, CCC(C)c1ccc(O)c(/C=N/O)c1 (stereo not drawn), CS(=O)(=O)N(CC(=O)N1CCCC1)Cc1ccccc1, Cn1c2ccccc2c(=O)c2c(=O)n(Cc3ccco3)c(COc3ccccc3)nc21, COc1ccc(CNc2ccc3c(c2)CCC3)cc1OC, Cc1nn(CCCC(=O)NCc2ccccc2Cl)c(=O)c2nccn12, O=C(COC(=O)c1cccc(Cl)c1)Nc1ccc2[nH]c(=O)[nH]c2c1, COc1ccc(C(=O)NC2CCN(C(=S)NCCc3ccccc3)CC2)cc1, O=C(CSc1nnc(-c2c[nH]c3ccccc23)n1-c1ccc(F)cc1)NCc1ccco1, CNC(=S)N1CCC(NC(=O)C(Cc2ccc(F)cc2)NC(C)=O)CC1 (stereo not drawn), Cc1ccc(-c2ccc(/C=N/NC(=O)CN3CCOCC3)o2)cc1[N+](=O)[O-], Cc1ccc(CS(=O)(=O)CCC(=O)NC2CC2)cc1, COc1ccc(NC2CC(=O)N(C)C2=O)cc1 (stereo not drawn), O=C(Cn1ccc2cc(S(=O)(=O)N3CCCC3)ccc21)NCc1ccccc1, Cc1ccc(NC(=O)COC(=O)C2C3CC4OC(=O)C2C4C3)cc1Cl (stereo not drawn), CC(C)COC(=O)c1ccc(NC(=O)C2C3C=CC(C3)C2C(=O)O)cc1 (stereo not drawn), Cc1nn(C)c(C)c1C(C)NC(=O)c1ccc(OC2CCN(Cc3ccccn3)CC2)cc1 (stereo not drawn), Cc1ccc(S(=O)(=O)N(CC(=O)NN=C2CCN(C)CC2)c2ccc(F)cc2)cc1, OC(C#CCN1CCOCC1)(c1ccccc1)C1CCCCC1 (stereo not drawn), CS(=O)(=O)N1CCc2cc(C(=O)Nc3ccccc3Br)ccc21, Cc1cc(NC(=O)CSc2nnnn2-c2ccc(F)cc2)no1

B-score, active:
Nc1ccccc1SC(C[N+](=O)[O-])c1ccccc1 (stereo not drawn) 28.1, CCN1/C(=C/c2ccc3ccc(C)cc3[n+]2CC)Sc2ccccc21 123, COc1cc(/C=C2/C(=O)NN(c3cccc(Cl)c3)C2=O)cc(Br)c1O 45.3, O=C1/C(=C/c2ccc(F)cc2)SC(=S)N1NS(=O)(=O)c1ccccc1 27.7, CC(C)(C)Nc1c(-c2cccs2)nc2ccccn12 44.8, CCN(Cc1nc2ccccc2c(=O)[nH]1)Cc1cc(=O)oc2cc(C)c(C)cc12 34.9, O=C(Nc1nnc(-c2ccccc2)o1)c1cc(-c2cccs2)nc2ccccc12 26.9, Cc1ccnc(-n2sc3ccccc3c2=O)n1 37, Nc1c(C(=O)c2cccs2)sc2nsc(SCCN3CCCCC3)c12 53.3, O=C1NC(=O)C2C1C(c1ccc([N+](=O)[O-])cc1)=NN2Cc1ccccc1 (stereo not drawn) 42.5, OCc1ccc(OCCCOc2cccc3cccnc23)cc1 27.9, NC(N)=N/N=C/c1ccc(Cl)c([N+](=O)[O-])c1 28.4, O=[N+]([O-])/C=C/c1ccc2c(ccn2Cc2ccccc2)c1 37.8, CC1(C(=O)O)CCC(C(=O)Nc2ccc(Cl)c(Cl)c2)C1(C)C (stereo not drawn) 30.1, COc1ccc(C(=O)NC(=S)NNC(=O)CCc2ccccc2)cc1 107, CCCCOc1ccc(CSC(=N)N)cc1[N+](=O)[O-] 42.7, Cc1cccc(N(C)C(=O)CN2C(=O)COc3ccc(S(=O)(=O)N4CCCCCC4)cc32)c1 46.3, O=C(CC(O)(C(F)(F)F)C(F)(F)F)Nc1ccc(Cl)c(Cl)c1 38.4, Cc1nc(C)c(-c2csc(NCCc3ccccc3)n2)s1 32.5, CC[n+]1cc(C)ccc1/C=C/c1ccc(N(C)C)cc1 27.3, O=c1c2cc(Br)ccc2nc(-c2cccc(Cl)c2)n1O 67.7
